From PubChem BioAssay
KCNQ1 act: potentiators or activators of KCNQ1 channel, primary screen, cell-based, thallium flux, high-throughput; Potassium voltage-gated channel subfamily KQT member 1 (Homo sapiens), P51787; CHO-K1 KCNQ1, thallium flux FluxOR fluorescence; active compounds read high; B-score at 10 µM; actives 0.35% (n = 310,000); AID 2648, 2010;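 active means fluorescence ratio B-score, a plate-corrected score, at least three library SD, with initial intensity B-score within 5 SD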
Target sequence (P51787 whole entry, looked up): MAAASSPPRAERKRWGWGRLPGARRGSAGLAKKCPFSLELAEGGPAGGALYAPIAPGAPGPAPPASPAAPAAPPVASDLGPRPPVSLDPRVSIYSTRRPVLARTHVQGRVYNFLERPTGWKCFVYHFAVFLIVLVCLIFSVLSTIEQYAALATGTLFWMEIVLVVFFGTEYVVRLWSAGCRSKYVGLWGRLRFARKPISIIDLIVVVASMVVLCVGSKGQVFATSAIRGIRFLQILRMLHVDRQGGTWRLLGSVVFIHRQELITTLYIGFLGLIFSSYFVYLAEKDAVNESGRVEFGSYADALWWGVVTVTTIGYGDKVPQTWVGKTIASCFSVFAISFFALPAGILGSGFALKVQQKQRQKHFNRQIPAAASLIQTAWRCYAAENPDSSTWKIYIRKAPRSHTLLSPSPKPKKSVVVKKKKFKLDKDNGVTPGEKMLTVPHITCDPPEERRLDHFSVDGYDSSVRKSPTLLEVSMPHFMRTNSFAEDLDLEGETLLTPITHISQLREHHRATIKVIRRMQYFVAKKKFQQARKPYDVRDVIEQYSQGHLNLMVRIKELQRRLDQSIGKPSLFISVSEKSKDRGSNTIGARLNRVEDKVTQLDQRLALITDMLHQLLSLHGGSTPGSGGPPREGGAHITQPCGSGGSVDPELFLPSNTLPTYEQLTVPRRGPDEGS
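Assay system: CHO-K1 cells stably expressing KCNQ1; Medium: assay buffer with matched DMSO; Also added: K+/Tl+ depolarizing stimulus; Dosing: single dose; Timing: dye 90 min, compound 20 min, room temperature; Measured by: kinetic FluxOR thallium fluorescence, 10-s 1-Hz baseline, 110-s post-stimulus read; Read-out: peak-minus-minimum fluorescence over initial fluorescence, negative-control normalized, B-scored.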
Cl transport mod: KCC2 cotransporter modulators, thallium flux, primary screen, cell-based, HEK293 KCC2, FluoZin-2 fluorescence, MLSMR; KCC2 cells, thallium flux FluoZin-2 fluorescence; B-score of Tl+ flux slope (higher = more flux/activation; lower = inhibition) at 10 µM; actives 2.2% (n = 190,000); AID 1456, 2008;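 active means thallium flux slope and its plate-corrected score both differing from the plate sample mean at a set confidence after two filtering rounds, in either direction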;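 further: slope of fluorescence scaled to starting intensity during 10 to 20 s after thallium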
hERG rescue: hERG rescue from dofetilide block, primary screen, cell-based, CHO-hERG, FluxOR thallium flux, dofetilide IC70; dofetilide IC70 present; activation (rescue from dofetilide block), less the hit threshold, % at 10 µM; Voltage-gated inwardly rectifying potassium channel KCNH2 (Homo sapiens), Q12809; actives 0.51% (n = 310,000);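 active means activation above the mean of controls blocked by dofetilide plus 5 SD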;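 further: thallium influx through hERG after potassium depolarization seen as dye fluorescence rise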
SUMO Mot1 rescue: yeast Mot1-301 growth rescue at high temperature, primary screen, SUMOylation pathway inhibitor project, S. cerevisiae, ATP luminescence, 38.5C; S. cerevisiae Mot1-301 growth rescue; percent above DMSO median, 100 means doubled; actives 1% (n = 320,000); growth rescue, % at 18.8 µM;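 active means every valid replicate shows activation above 250% relative to neutral control wells; inactive means the rest, any valid replicate at or below 250%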
AI-2 QS mod: Vibrio harveyi AI-2 quorum sensing modulators, primary screen, JMH597 strain, luminescence/OD600 ratio | Vibrio harveyi JMH597 AI-2 luminescence/OD600 ratio, 9 h; active compounds read low; strain lacks LuxN and CqsS sensors; 0 = neutral-control median | activity change, % at 7.5 µM | actives 0.4% (n = 300,000) | AID 2094, 2009; in the data active means activity change below about -75%, passing the limit was not always enough; inconclusive means no clear call, values can overlap the other calls;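 further: luminescence divided by OD600 gain over 9 h not by final OD600 alone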
KCNQ1 inh: inhibitors of human KCNQ1 channel, primary screen, cell-based, thallium flux, high-throughput. CHO-K1 KCNQ1, FluxOR thallium flux fluorescence; active compounds read high. B-score at 10 µM. actives 1.3% (n = 310,000). AID 2642, 2010;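 active means compounds whose thallium flux B-score, printed positive for inhibition, exceeds three library SD while starting fluorescence stays within three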;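 further: channel opened by potassium depolarization with thallium stimulus after 20 min compound exposure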
JMH597 growth: Vibrio harveyi growth inhibition, confirmation, counter-screen for AI-2 quorum sensing project, JMH597 strain, OD600 absorbance. shares compounds with AI-2 QS mod. 9 h; lacks LuxN and CqsS sensors. growth inhibition, % at 7.5 µM. actives 1% (n = 750);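 active means every replicate shows growth inhibition above 50%; inconclusive means at least half, but not all, replicates pass that cutoff; inactive means fewer than half of replicates pass it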
BB721 const-QS lum: luminescence inhibition in constitutive-on V. harveyi, confirmation, counter-screen for LuxS inhibitor project, strain BB721, luminescence readout. inhibition, % at 7.5 µM. Vibrio harveyi BB721 luminescence, 9 h. AID 2727, 2010. shares compounds with AI-2 QS mod. actives 95% (n = 750);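 active means inhibition above about 80% in every replicate, not just on average, limit read from the data; inconclusive means at least half of replicates past the limit, but not all; inactive means fewer than half of replicates past the limit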
BB721 growth rt: growth inhibition of V. harveyi BB721, confirmation, cytotoxicity control for AI-2 quorum sensing inhibitors, strain BB721, absorbance OD600. shares compounds with AI-2 QS mod. Vibrio harveyi BB721 growth, 9 h. growth inhibition, % at 7.5 µM. actives 3% (n = 750). AID 2728, 2010;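 active means every replicate shows growth inhibition above 50%; inconclusive means at least half but not all replicates above 50% inhibition; inactive means under half of replicates above 50% inhibition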
AI-2 QS JMH597: Vibrio harveyi AI-2 signaling luminescence modulation – JMH597 strain, confirmation; shares compounds with AI-2 QS mod; Vibrio harveyi JMH597 AI-2 quorum sensing luminescence, 9 h; luxN and CqsS knockout, AI-2 only; inhibition, % at 7.5 µM; actives 97% (n = 750); AID 2736, 2010;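 active means every replicate shows more than 75% inhibition of signal versus neutral control wells; inconclusive means half to three quarters of replicates exceed 75% inhibition; inactive means fewer than half of replicates exceed 75% inhibition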
A number is an active result; . = inactive; ? = inconclusive; / = no result given. Rows were chosen to be rich in hits. Some 4.2% of all compounds tested hit in one or more screens of this group.

SMILES	KCNQ1 act	Cl transport mod	hERG rescue	SUMO Mot1 rescue	AI-2 QS mod	KCNQ1 inh	JMH597 growth	BB721 const-QS lum	BB721 growth rt	AI-2 QS JMH597
N/C(=N\c1nc2ccccc2o1)NC(=O)c1ccccc1Br	.	.	.	.	.	.	/	/	/	/
CCCN(CC(=O)Nc1ccc(C(N)=O)cc1)CC(=O)Nc1ccc(F)c(F)c1F	.	/	.	.	.	.	/	/	/	/
C[C@H](NC(=O)c1ccc(Cl)cc1)C(=O)NNC(=O)c1cccs1	/	/	/	.	/	/	/	/	/	/
N#Cc1nc(-c2ccccc2F)oc1NCc1ccccc1	.	.	.	.	-90	.	.	96	.	97
CC(C)(C)c1ccc(/C=N/NC(=O)C2CCCC2)cc1	.	/	.	.	-83	.	.	96	?	97
O=C(Nc1cnn(Cc2ccc(Cl)cc2)c1)c1cnccn1	.	.	.	.	-96	.	.	99	.	99
CC(/C=C1\SC(=S)N(NC(=O)c2ccc(C)cc2)C1=O)=C\c1ccccc1	.	/	.	.	.	.	/	/	/	/
Cc1ccccc1NCCC(=O)Nc1ccc(F)cc1	.	/	.	.	-87	.	.	95	.	97
CCc1ccc(CNc2ccc3c(c2)ncn3C)cc1	.	/	.	/	-91	.	.	96	.	98
Cc1cccc2sc(NC(=O)CN3C(=O)c4ccccc4C3=O)nc12	.	.	.	.	-84	.	.	94	.	97
CCn1c(SCc2ccccc2)nnc1-c1ccc(S(=O)(=O)N2CCCCC2)cc1	.	.	.	.	?	.	.	89	.	94
Cc1ccc(CN(C)C(=O)c2cc(COc3cccc(C(F)(F)F)c3)on2)o1	.	/	.	.	-81	.	65	95	87	96
CCCCc1ccc(NC(=O)CC(C)=O)cc1	.	/	.	.	.	.	/	/	/	/
COC(=O)CCCCCN1C(=O)NC(C2CC2)C(C(=O)OCc2ccccc2)=C1C (stereo not given)	.	/	.	.	.	.	/	/	/	/
Cn1c(C(=O)NCCc2c[nH]c3ccccc23)cc2sccc21	.	.	.	.	?	.	.	93	.	94
Cc1cccc(N(C(=O)CCC(=O)Nc2ccccn2)C(C(=O)NC(C)C)c2ccc(F)cc2)c1 (stereo not given)	.	/	.	.	.	.	/	/	/	/
CCc1nnc(NC(=O)CSc2ccc(-c3ccc(F)cc3)nn2)s1	.	.	.	.	-93	.	.	90	.	93
CCc1ccc(CCC(=O)Nc2ccc(C)c(C)c2)o1	.	.	.	.	-87	.	.	93	.	96
CCc1nnc(NC(=O)CSc2ccc(-c3cccs3)nn2)s1	.	.	.	.	-89	.	.	97	.	98
CCOc1ccccc1CN1CCN(CC2CC2)CC1CCO (stereo not given)	.	/	.	.	.	.	/	/	/	/
Cc1ccc(CNC(=O)c2ccc(N3CCC4(CC3)CC(c3cccc(Br)c3)=NO4)c(NC(=O)c3cccc(C)c3)c2)cc1	/	/	/	.	/	/	/	/	/	/
O=C(O)CC(NC(=O)C(c1ccccc1)c1ccccc1)c1ccc(F)cc1 (stereo not given)	.	.	.	.	.	.	/	/	/	/
COc1cc(/C=C2\SC(=S)N(NS(=O)(=O)c3ccccc3)C2=O)ccc1O	.	.	.	.	.	.	/	/	/	/
CC1CC(=O)Nc2ccccc2N1C(=O)Cn1cnc2ccccc2c1=O (stereo not given)	/	/	/	.	/	/	/	/	/	/
Cc1ccc(C(=O)NCCSC(C)(C)C)cc1[N+](=O)[O-]	.	.	.	/	.	.	/	/	/	/
SMILES	KCNQ1 act	Cl transport mod	hERG rescue	SUMO Mot1 rescue	AI-2 QS mod	KCNQ1 inh	JMH597 growth	BB721 const-QS lum	BB721 growth rt	AI-2 QS JMH597
COc1ccc(S(=O)(=O)N2CCN(C(=O)c3ccc4ccccc4n3)CC2)cc1	/	/	/	.	/	/	/	/	/	/
CCc1nnc(NC(=O)CSc2ccc(-c3ccccc3OC)nn2)s1	.	.	.	.	-87	.	.	98	.	99
CC(Nc1ccc(Br)cn1)c1cc(Cl)ccc1O (stereo not given)	.	/	.	/	-86	.	.	96	.	97
Cc1ccc(C)c(C(=O)Cn2c(NCCO)nc3ccccc32)c1	.	/	.	.	.	.	/	/	/	/
O=C(O)C1CCc2sc3[nH]c(=S)n(-c4ccccc4)c(=O)c3c21 (stereo not given)	.	.	.	.	.	.	/	/	/	/
CCc1ccc(CN(C)C(=O)c2cc(COc3cccc(C(F)(F)F)c3)on2)nc1	.	/	.	.	-83	.	?	92	?	95
COc1ccc(CNC(=O)NC2CCCCC2)cc1	.	.	.	.	-87	.	.	92	.	95
Cc1ccc(CNC(=O)Nc2cccc(C)c2)cc1	.	.	.	.	-90	.	.	99	.	99
COc1ccc(NC(=O)CN(C)C(=O)Cn2cnc3c2c(=O)n(C)c(=O)n3C)cc1	.	/	.	.	.	.	/	/	/	/
O=C(Nc1ccc(Cl)cn1)c1ccc(-c2ccc(Cl)c(Cl)c2)o1	.	.	.	.	.	.	/	/	/	/
COc1ccc(CNC(=S)Nc2ccccc2)cc1Cl	.	/	.	.	.	.	/	/	/	/
Cn1cnc(S(=O)(=O)Nc2ccc(OC(F)(F)F)cc2)c1	.	.	.	/	?	.	.	.	.	88
Cc1c(Br)c(C(=O)NNC(=O)c2ccc(C(C)(C)C)cc2)nn1C	.	.	.	.	-88	.	.	96	.	97
O=C1C2C3C=CC(C3)C2C(=O)N1/N=C/c1ccc(-c2ccccc2[N+](=O)[O-])o1 (stereo not given)	.	.	.	.	.	.	/	/	/	/
O=C(NCCOC12CC3CC(CC(C3)C1)C2)c1cccc(Br)c1	.	.	.	.	.	.	/	/	/	/
Cc1ccccc1NCCC(=O)Nc1ccc(Cl)cc1	.	/	.	.	-84	.	.	97	.	97
Cc1ccc(C)c(-n2cc[nH]c2=S)c1	.	.	.	.	.	.	/	/	/	/
Cc1ccc(C(=O)N/C(=C\c2ccc(-c3cccc([N+](=O)[O-])c3)o2)C(=O)NCCCN(C)C)cc1	.	/	.	.	.	.	/	/	/	/
